Data published in ChEMBL document CHEMBL4257483, “Design, synthesis and bioactivities of phenithionate analogues or derivatives for anti-schistosomiasis” (Medchemcomm, 2018).
Converted amounts (≈) assume the structure as drawn. The source made the active and inactive calls. The rule behind the calls is not given here.

Legend:
Schistosoma japonicum [1] = assay: Antischistosomal activity against Schistosoma japonicum larva derived from infected mouse assessed as reduction in larva viability after 72 hrs; assay type: functional, organism-based
Method in brief: (§1)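 Worms perfused with cold heparinised HBSS from mice infected percutaneously with S. japonicum cercariae: larvae at 15 days post-infection (260–280 cercariae), adults at 35 days (120–140 cercariae). Five male and female worms per well in 10% calf serum RPMI 1640 with penicillin, streptomycin and amphotericin B. Preincubated 4 h at 37 °C, 5% CO2, then compounds added and viability recorded over 72 h. IC50 taken at 50% survival. DMSO blank.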

Schistosoma japonicum [2] = assay: Antischistosomal activity against Schistosoma japonicum imago derived from infected mouse assessed as reduction in imago viability after 72 hrs; assay type: functional, organism-based; method in brief: as §1
Schistosoma japonicum [3] = assay: Antischistosomal activity against Schistosoma japonicum imago derived from infected mouse at 20 ug/ml after 72 hrs; assay type: functional, organism-based; method in brief: as §1
Schistosoma haematobium = assay: Antischistosomal activity against Schistosoma haematobium imago derived from infected mouse at 20 ug/ml after 72 hrs; assay type: functional, organism-based
Schistosoma mansoni = assay: Antischistosomal activity against Schistosoma mansoni imago derived from infected mouse at 20 ug/ml after 72 hrs; assay type: functional, organism-based
[4] = Lipid/water partition coefficient, log P of the compound; assay type: physicochemical
[5] = Dissociation constant, pKa of the compound; assay type: physicochemical
Schistosoma japonicum [6] = assay: Antischistosomal activity against Schistosoma japonicum infected in mouse at 25 mg/kg/day, po treated for 5 days measured after day 1 post last dose by ELISA; assay type: functional, organism-based
Method in brief: (§2)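 Male mice (20–22 g) infected via abdominal skin with 120–140 S. japonicum cercariae. From day 35 post-infection, dosed orally once daily for 5 days. Venous blood then clotted and centrifuged 15 min at 3500 rpm. Serum tested by triple dot ELISA and scored by spot colour: brown +++, yellow ++, slight yellow +, colourless –. DMSO blank.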

Schistosoma japonicum [7] = assay: Antischistosomal activity against Schistosoma japonicum infected in mouse at 50 mg/kg/day, po treated for 5 days measured after day 1 post last dose by ELISA; assay type: functional, organism-based; method in brief: as §2
Schistosoma japonicum [8] = assay: Antischistosomal activity against Schistosoma japonicum infected in mouse at 25 mg/kg/day, po treated for 5 days measured after day 2 post last dose by ELISA; assay type: functional, organism-based; method in brief: as §2
Schistosoma japonicum [9] = assay: Antischistosomal activity against Schistosoma japonicum infected in mouse at 50 mg/kg/day, po treated for 5 days measured after day 2 post last dose by ELISA; assay type: functional, organism-based; method in brief: as §2
Schistosoma japonicum [10] = assay: Antischistosomal activity against Schistosoma japonicum infected in mouse at 25 mg/kg/day, po treated for 5 days measured after day 3 post last dose by ELISA; assay type: functional, organism-based; method in brief: as §2
Schistosoma japonicum [11] = assay: Antischistosomal activity against Schistosoma japonicum infected in mouse at 50 mg/kg/day, po treated for 5 days measured after day 3 post last dose by ELISA; assay type: functional, organism-based; method in brief: as §2
Schistosoma japonicum [12] = assay: Antischistosomal activity against Schistosoma japonicum infected in mouse at 25 mg/kg/day, po treated for 5 days measured after day 4 post last dose by ELISA; assay type: functional, organism-based; method in brief: as §2
Schistosoma japonicum [13] = assay: Antischistosomal activity against Schistosoma japonicum infected in mouse at 50 mg/kg/day, po treated for 5 days measured after day 4 post last dose by ELISA; assay type: functional, organism-based; method in brief: as §2
Schistosoma japonicum [14] = assay: Antischistosomal activity against Schistosoma japonicum infected in mouse at 25 mg/kg/day, po treated for 5 days measured after day 5 post last dose by ELISA; assay type: functional, organism-based; method in brief: as §2
Schistosoma japonicum [15] = assay: Antischistosomal activity against Schistosoma japonicum infected in mouse at 50 mg/kg/day, po treated for 5 days measured after day 5 post last dose by ELISA; assay type: functional, organism-based; method in brief: as §2
Schistosoma japonicum [16] = assay: Antischistosomal activity against Schistosoma japonicum infected in mouse at 25 mg/kg/day, po treated for 5 days measured after day 6 post last dose by ELISA; assay type: functional, organism-based; method in brief: as §2
Schistosoma japonicum [17] = assay: Antischistosomal activity against Schistosoma japonicum infected in mouse at 50 mg/kg/day, po treated for 5 days measured after day 6 post last dose by ELISA; assay type: functional, organism-based; method in brief: as §2
Schistosoma japonicum [18] = assay: Antischistosomal activity against Schistosoma japonicum infected in mouse at 25 mg/kg/day, po treated for 5 days measured after day 7 post last dose by ELISA; assay type: functional, organism-based; method in brief: as §2
Schistosoma japonicum [19] = assay: Antischistosomal activity against Schistosoma japonicum infected in mouse at 50 mg/kg/day, po treated for 5 days measured after day 7 post last dose by ELISA; assay type: functional, organism-based; method in brief: as §2
Schistosoma japonicum [20] = assay: Antischistosomal activity against Schistosoma japonicum infected in mouse at 25 mg/kg/day, po treated for 5 days measured after day 8 post last dose by ELISA; assay type: functional, organism-based; method in brief: as §2
Schistosoma japonicum [21] = assay: Antischistosomal activity against Schistosoma japonicum infected in mouse at 50 mg/kg/day, po treated for 5 days measured after day 8 post last dose by ELISA; assay type: functional, organism-based; method in brief: as §2
Schistosoma japonicum [22] = assay: Antischistosomal activity against Schistosoma japonicum infected in mouse at 25 mg/kg/day, po treated for 5 days measured after day 9 post last dose by ELISA; assay type: functional, organism-based; method in brief: as §2
Schistosoma japonicum [23] = assay: Antischistosomal activity against Schistosoma japonicum infected in mouse at 50 mg/kg/day, po treated for 5 days measured after day 9 post last dose by ELISA; assay type: functional, organism-based; method in brief: as §2
[24] = Acute toxicity in po dosed mouse infected with Schistosoma japonicum treated for 5 days; assay type: organism-based; conditions: in vivo

| Compound | IC50 (Schistosoma japonicum [1]) [µg/mL] | IC50 (Schistosoma japonicum [2]) [µg/mL] | Activity (Schistosoma japonicum [6]) | Activity (Schistosoma japonicum [7]) | Activity (Schistosoma japonicum [8]) | Activity (Schistosoma japonicum [9]) | Activity (Schistosoma japonicum [10]) | Activity (Schistosoma japonicum [11]) | Activity (Schistosoma japonicum [12]) | Activity (Schistosoma japonicum [13]) | Activity (Schistosoma japonicum [14]) | Activity (Schistosoma japonicum [16]) | Activity (Schistosoma japonicum [17]) | Activity (Schistosoma japonicum [18]) | Activity (Schistosoma japonicum [19]) | Activity (Schistosoma japonicum [20]) | Activity (Schistosoma japonicum [21]) | Activity (Schistosoma japonicum [22]) | Activity (Schistosoma japonicum [23]) | LD50 at 120 h [24] [mg/kg] | further results |
| --- | --- | --- | --- | --- | --- | --- | --- | --- | --- | --- | --- | --- | --- | --- | --- | --- | --- | --- | --- | --- | --- |
| O=[N+]([O-])c1ccc(Oc2ccc(NC(=S)Oc3ccc(O)cc3)cc2)cc1 | 6.38 (≈ 16.7 µM) | 8.02 (≈ 21 µM) | Active | Active | Active | Active | Active | Active | Active | Active | Active | Active | inactive | Active | inactive | inactive | inactive | inactive | inactive | 275 | Activity (Schistosoma japonicum [3]): Active; Activity (Schistosoma haematobium): inactive; Activity (Schistosoma mansoni): inactive; logP [4]: 5.01; pKa [5]: 9.23; Activity (Schistosoma japonicum [15]): Active |
| Oc1ccc(OC(=S)Nc2ccc(Oc3ccc(C(Cl)(Cl)Cl)cc3)cc2)cc1 | 7.98 (≈ 17.5 µM) | 13.5 (≈ 29.8 µM) | Active | Active | Active | Active | Active | Active | Active | Active | Active | Active | Active | inactive | Active | inactive | Active | inactive | Active | > 500 | Activity (Schistosoma japonicum [3]): Active; Activity (Schistosoma haematobium): inactive; Activity (Schistosoma mansoni): inactive; logP [4]: 6.84; pKa [5]: 9.24 |
| Oc1ccc(OC(=S)Nc2ccc(Oc3ccc(C(F)(F)F)cc3)cc2)cc1 | 5.21 (≈ 12.9 µM) | 6.35 (≈ 15.7 µM) | Active | Active | Active | Active | Active | Active | Active | inactive | Active | inactive | inactive | inactive | inactive | inactive | inactive | inactive | inactive | > 500 | Activity (Schistosoma japonicum [3]): Active; Activity (Schistosoma haematobium): inactive; Activity (Schistosoma mansoni): inactive; logP [4]: 6.11; pKa [5]: 9.23; Activity (Schistosoma japonicum [15]): inactive |
| O=C(C1CCCCC1)N1CC(=O)N2CCc3ccccc3C2C1 (stereo not given) [PRAZIQUANTEL] | 6.33 (≈ 20.3 µM) | 7.98 (≈ 25.5 µM) | Active | Active | Active | Active | Active | Active | Active | Active | Active | Active | Active | inactive | inactive | inactive | inactive | inactive | inactive | > 500 | Activity (Schistosoma japonicum [15]): Active |
| Oc1ccc(OC(=S)Nc2ccc(Nc3ccc(C(F)(F)F)cc3)cc2)cc1 | 5.43 (≈ 13.4 µM) | 6.68 (≈ 16.5 µM) | Active | Active | Active | Active | Active | Active | Active | inactive | Active | inactive | inactive | inactive | inactive | inactive | inactive | inactive | inactive | > 500 | Activity (Schistosoma japonicum [3]): Active; Activity (Schistosoma haematobium): inactive; Activity (Schistosoma mansoni): inactive; logP [4]: 6.04; pKa [5]: 9.23; Activity (Schistosoma japonicum [15]): inactive |
| O=[N+]([O-])c1ccc(Nc2ccc(NC(=S)Oc3ccc(O)cc3)cc2)cc1 | 6.42 (≈ 16.8 µM) | 8.05 (≈ 21.1 µM) | Active | Active | Active | Active | Active | Active | Active | Active | Active | Active | inactive | Active | inactive | inactive | inactive | inactive | inactive | 280 | Activity (Schistosoma japonicum [3]): Active; Activity (Schistosoma haematobium): inactive; Activity (Schistosoma mansoni): inactive; logP [4]: 4.54; pKa [5]: 9.22; Activity (Schistosoma japonicum [15]): Active |
